Results on 14 compounds are retold here after PubChem BioAssay.

The source made the active and inactive calls.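 How the source made its calls, unless noted: active means fluorescence slope higher than the sample average by over 3 SD (cut at about -0.22 in these data, passing the limit was not always enough); inactive means the rest.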

Assay [1] in a line: inhibitors of TNFa-induced NFkB p65 translocation, primary screen, imaging, HUVEC, MLSMR starter and 10KST1 sets (AID 438;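 active means inhibition above 20% together with a positive visual image hit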;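 further: compound added about 3h40 before a 20 min TNFalpha stimulation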;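 on inhibition: signal is the nuclear over cytoplasmic p65 intensity ratio per well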). Conditions: HUVEC TNFa-induced p65 nuclear translocation; cell count: measured here: nuclei count (cytotoxicity indicator), at 2.08 µM; inhibition: at 2 µM, stronger effect = higher value, 0% TNFa-plus-vehicle, 100% no-TNFa wells.
Assay [2] is described as follows: inhibitors of mutant huntingtin aggregation, primary screen, imaging, exon1htt(103Q)mCFP cells, high-content imaging (AID 483;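 active means visual image review flags a hit and inhibition of aggregation exceeds 20%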;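 further: compound exposure lasted 3 days before fixation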;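 on nuclei count: percent of the per-plate median nuclei count of sample wells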). Conditions: exon1htt(103Q)mCFP cell line, aggregate imaging, at 2 µM; inhibition of aggregation: stronger effect = higher value; nuclei count: measured here: cell count, toxicity.
Assay [3] is described as follows: inhibitors of E-selectin induction by TNFa, primary screen, imaging, HUVEC, immunofluorescence, MLSMR starter and 10KST1 sets (AID 487;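 active means visually confirmed hit in the image check and inhibition above 20%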;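 on inhibition: signal is fraction of cell area covered by stained E-selectin grains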;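 on nuclei count: 100% = median nuclei count of all wells on the same plate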). Conditions: HUVEC TNFalpha-induced E-selectin immunofluorescence imaging, at 2 µM; inhibition: stronger effect = higher value; nuclei count: measured here: cell number, toxicity.
Assay [4] addresses Voltage-gated potassium channel subunit beta-2 (Rattus norvegicus) (UniProt P62483). Kind of assay: KvBeta enzyme negative modulators, primary screen, biochemical, NADPH fluorescence (AID 622).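 Further: slope of raw intensity against log time taken from 70 to 1610 s.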 Conditions: recombinant KvBeta, 4-cyanobenzaldehyde reduction, at 10 µM, stronger effect = higher value.
Assay [5] shares this target. The assay is described as follows: KvBeta positive modulators, primary screen, biochemical, NADPH fluorescence (AID 623;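 active means NADPH fluorescence slope more negative than the mean of all samples by about 3 SD, 99.7% confidence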;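 further: fluorescence intensity change per second fitted from 20 to 320 s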). Conditions: Recombinant KvBeta, NADPH fluorescence decrease slope, 10 min; at 10 µM; stronger effect = lower value.
Assay [6] deals with Muscarinic acetylcholine receptor M4 (Homo sapiens) (UniProt P08173). The assay is described as follows: compounds altering M4/GIRK thallium flux, either direction, primary screen, M4 allosteric agonist project, cell-based, HEK293 M4/GIRK, BTC-AM (AID 625;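 active means fluorescence slope after compound addition differing from the mean of all tested samples at 99.7% confidence, mostly higher but some lower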;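 further: thallium influx through GIRK channels coupled to M4 in HEK293 cells with BTC-AM dye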). Conditions: at 10 µM, actives lie on both sides. Summed up:
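System: HEK293 cells with M4 receptor and GIRK channels | Incubation: Cells overnight at 37 °C, BTC-AM loading 1 h, reads 2 min total | Technique: Kinetic BTC-AM fluorescence sampled at 1 Hz, 10 s pre-addition baseline | Measure: Post-addition slope, 15–24 s, of baseline-normalized fluorescence | Control set: Carbachol positive, DMSO negative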

The nature of assay [7]: inhibitors of Sendai virus-induced IRF3 signaling, primary screen, TLR/RLR signaling modifier project, cell-based, Sendai virus stimulus, luciferase, 10K MLSCN set (AID 602276;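 active means inhibition at or above 50% at 10 µM; inactive means inhibition below 50%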;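 further: firefly luciferase from ISG56 promoter only with Renilla not read in this screen; 0% = Sendai virus plus DMSO and 100% = medium plus DMSO without virus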). Conditions: HEK293 RL24 IRF3 luciferase reporter, at 10 µM, stronger effect = higher value. Background: In a reporter assay the amount or activity of a reporter protein is the signal.
Assay [8] in a line: inhibitors of poly I:C-induced TLR3 signaling, primary screen, cell-based, poly I:C stimulus, luciferase, 10K MLSCN set (AID 602277;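 active means inhibition of the reporter signal at or above 50%; inactive means inhibition below 50%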). Conditions: HEK293-TLR3 RL24 IRF3 luciferase reporter, at 10 µM, stronger effect = higher value.

Muscarinic acetylcholine receptor M4 (Homo sapiens), sequence (P08173 whole entry, looked up): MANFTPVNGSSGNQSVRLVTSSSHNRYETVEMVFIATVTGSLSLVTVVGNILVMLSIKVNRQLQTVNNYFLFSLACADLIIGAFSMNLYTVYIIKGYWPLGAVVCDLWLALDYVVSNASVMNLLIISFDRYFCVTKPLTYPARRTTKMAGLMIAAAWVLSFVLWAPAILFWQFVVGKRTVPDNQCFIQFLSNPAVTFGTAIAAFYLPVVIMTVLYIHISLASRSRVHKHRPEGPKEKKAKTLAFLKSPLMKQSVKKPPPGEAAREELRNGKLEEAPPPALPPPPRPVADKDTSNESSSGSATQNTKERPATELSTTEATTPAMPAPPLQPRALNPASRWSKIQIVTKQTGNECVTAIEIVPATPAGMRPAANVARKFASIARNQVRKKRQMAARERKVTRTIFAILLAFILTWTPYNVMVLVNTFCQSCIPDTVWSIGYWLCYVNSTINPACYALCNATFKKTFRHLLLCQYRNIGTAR
Voltage-gated potassium channel subunit beta-2 (Rattus norvegicus), sequence (P62483 whole entry, looked up): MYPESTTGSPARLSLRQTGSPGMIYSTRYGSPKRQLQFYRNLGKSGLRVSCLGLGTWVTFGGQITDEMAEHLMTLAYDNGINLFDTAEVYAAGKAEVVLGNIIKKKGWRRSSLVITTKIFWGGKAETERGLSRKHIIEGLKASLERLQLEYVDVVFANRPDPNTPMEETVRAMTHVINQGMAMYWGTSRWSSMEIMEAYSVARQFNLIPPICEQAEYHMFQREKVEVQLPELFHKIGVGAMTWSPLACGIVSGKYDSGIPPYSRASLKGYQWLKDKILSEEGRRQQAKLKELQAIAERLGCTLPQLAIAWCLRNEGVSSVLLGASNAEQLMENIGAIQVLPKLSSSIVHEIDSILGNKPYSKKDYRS

As to `Cn1c(Cc2ccccc2)nnc1SCC(=O)NC1CCCCC1`, the cell count in assay [1] was determined as 327. In addition, the inhibition (usually the drop in the measured response relative to a control, in per cent) was -2.3% (inactive) in assay [1], -136% (inactive) in assay [3], 16.3% (inactive) in assay [7] and 0.751% (inactive) in assay [8]. Also, the inhibition of aggregation in assay [2] is -1% (inactive). The values for the nuclei count in assay [2] and in assay [3] were 94.8% and 120%, respectively. Also, the results for the fluorescence slope in assay [4] and in assay [6] were -0.0696 (active) and 0.0079 (inactive), respectively. Further, the NADPH fluorescence slope in assay [5] is -3.5e-05 (inactive).
On to `Cc1ccc(S(=O)(=O)N(C)CC(=O)NC2CCCC2)cc1`, for which the cell count in assay [1] came to 226. Also, the inhibition in assay [1] was 10.1% (inactive); in assay [3] it was -98.8% (inactive); in assay [7] it was 10.5% (inactive); in assay [8] it was 29.4% (inactive). In assay [2], the inhibition of aggregation is 1.1% (inactive). The nuclei count in assay [2] was found to be 90.7%; in assay [3] it was 148%. The fluorescence slope is -0.453 (inactive) in assay [4] and 0.00453 (inactive) in assay [6]. In addition, the NADPH fluorescence slope in assay [5] was -2.6e-05 (inactive).
`CCCCOC(=O)CSc1nc2c(cc1C#N)C(=O)CC(C)(C)C2`: the cell count in assay [1] is 531. Besides, the inhibition is 6.7% (inactive) in assay [1], 37.8% (inactive) in assay [3], -23.7% (inactive) in assay [7] and -55.1% (inactive) in assay [8]. In assay [2], the inhibition of aggregation was -21.3% (inactive). Also, the nuclei count was 98.4% in assay [2] and 96.9% in assay [3]. In addition, the fluorescence slope was -0.447 (inactive) in assay [4] and 0.00537 (inactive) in assay [6]. Further, the NADPH fluorescence slope in assay [5] is -0.000295 (inactive).
Turning to `Cc1ccccc1CS(=O)(=O)CCC(=O)N1CCN(c2ccc(N3CCOCC3)nn2)CC1`, the cell count in assay [1] stood at 318. In addition, the inhibition is -0.9% (inactive) in assay [1], -146% (inactive) in assay [3], 3.04% (inactive) in assay [7] and 12.2% (inactive) in assay [8]. In addition, the inhibition of aggregation in assay [2] is -19.9% (inactive). Besides, the nuclei count in assay [2] was determined as 81%; in assay [3] it was 87.2%. For the same compound, the values for the fluorescence slope in assay [4] and in assay [6] were -0.424 (inactive) and 0.00541 (inactive), respectively. For the same compound, in assay [5], the NADPH fluorescence slope is -8.7e-08 (inactive).
For the compound `CNC(=O)CN(c1cc(C)ccc1OC)S(=O)(=O)c1ccc(C)cc1`, the cell count in assay [1] amounted to 317. In addition, the inhibition in assay [1] was 5% (inactive); in assay [3] it was 6.9% (inactive); in assay [7] it was 5.72% (inactive); in assay [8], 6.94% (inactive). Further, the inhibition of aggregation in assay [2] was -22% (inactive). Moreover, the results for the nuclei count in assay [2] and in assay [3] were 107% and 105%, respectively. For the same compound, the fluorescence slope is -0.563 (inactive) in assay [4] and 0.00434 (inactive) in assay [6]. The NADPH fluorescence slope in assay [5] is -1.4e-05 (inactive).
`COc1ccc(-c2coc3c(CN4CCCCC4)c(O)c(CN4CCCCC4)c(O)c3c2=O)cc1`: in assay [1], the cell count came to 367. The inhibition in assay [1] was -17% (inactive); in assay [3], -63.6% (inactive); in assay [7] it was 5.54% (inactive); in assay [8] it was 32.3% (inactive). In assay [2], the inhibition of aggregation is 8.6% (inactive). Also, the nuclei count in assay [2] stood at 85.4%; in assay [3], 103%. In addition, the fluorescence slope is -0.566 (inactive) in assay [4] and 0.00504 (inactive) in assay [6]. Also, the NADPH fluorescence slope in assay [5] is -2.2e-05 (inactive).
As to `COc1cc(NC(=O)Cc2nn(C)c(=O)c3ccccc23)cc(OC)c1`, in assay [1], the cell count was found to be 693. In addition, the inhibition in assay [1] is -14.8% (inactive); in assay [3] it was -39% (inactive); in assay [7] it was -12.7% (inactive); in assay [8] it was -56.4% (inactive). In assay [2], the inhibition of aggregation is -21.4% (inactive). In addition, the nuclei count came out at 106% in assay [2] and 108% in assay [3]. Further, the fluorescence slope in assay [4] was -0.585 (inactive); in assay [6] it was 0.00514 (inactive). In assay [5], the NADPH fluorescence slope is -4.8e-05 (inactive).
Turning to `COC(=O)c1[nH]c(C)c(/C(O)=C2\C(=O)C(=O)N(CCN(C)C)C2c2ccccc2OC)c1C` (centres undefined), the cell count in assay [1] turned out to be 472. Further, the inhibition in assay [1] was -8% (inactive); in assay [3], -33.4% (inactive); in assay [7] it was -8.53% (inactive); in assay [8], 2.66% (inactive). For the same compound, in assay [2], the inhibition of aggregation is 10.7% (inactive). The nuclei count in assay [2] was 106%; in assay [3], 103%. Moreover, the results for the fluorescence slope in assay [4] and in assay [6] were -0.326 (inactive) and 0.00598 (inactive), respectively. Moreover, in assay [5], the NADPH fluorescence slope was -1.8e-05 (inactive).
With `O=C(CCCn1c(=O)c2sccc2n(Cc2ccc(F)cc2)c1=O)NCc1ccco1`, the cell count in assay [1] worked out at 417. Also, the inhibition was -9.3% (inactive) in assay [1], -40.1% (inactive) in assay [3], 7.63% (inactive) in assay [7] and 15.5% (inactive) in assay [8]. The inhibition of aggregation in assay [2] is 3% (inactive). In addition, the nuclei count in assay [2] was found to be 92.5%; in assay [3], 106%. Moreover, the figures for the fluorescence slope in assay [4] and in assay [6] were -0.583 (inactive) and 0.00594 (inactive), respectively. For the same compound, in assay [5], the NADPH fluorescence slope is -2.1e-06 (inactive).
`CCOC(=O)c1ccc(NC(=O)CCc2nc(-c3ccc(C)cc3)no2)cc1`: the cell count in assay [1] came to 368. Besides, the inhibition in assay [1] was 0.7% (inactive); in assay [3] it was -32.9% (inactive); in assay [7] it was 11.4% (inactive); in assay [8], -5.93% (inactive). Besides, the inhibition of aggregation in assay [2] is 21.5% (inactive). Also, the nuclei count in assay [2] worked out at 103%; in assay [3], 116%. Also, the results for the fluorescence slope in assay [4] and in assay [6] were -0.556 (inactive) and 0.0041 (inactive), respectively. The NADPH fluorescence slope in assay [5] is -2.2e-05 (inactive).
Take `COc1cccc2cc(C(=O)n3ccc(C)n3)c(=O)oc12`: the cell count in assay [1] came to 297. In addition, the inhibition is -8% (inactive) in assay [1], 10.9% (inactive) in assay [3], 13.4% (inactive) in assay [7] and 12.3% (inactive) in assay [8]. In addition, in assay [2], the inhibition of aggregation is -15.2% (inactive). Moreover, the nuclei count in assay [2] worked out at 93.5%; in assay [3], 88.2%. In addition, the fluorescence slope in assay [4] is -0.409 (inactive); in assay [6] it was 0.00485 (inactive). Besides, the NADPH fluorescence slope in assay [5] is 1.2e-05 (inactive).
Consider `O=C(O)C1C2CCC(O2)C1C(=O)Nc1cccc(F)c1` (centres undefined), for which the cell count in assay [1] was determined as 596. The inhibition in assay [1] was -2% (inactive); in assay [3], -56.8% (inactive); in assay [7] it was 20.3% (inactive); in assay [8] it was 19.5% (inactive). Moreover, in assay [2], the inhibition of aggregation was -0.8% (inactive). For the same compound, the nuclei count in assay [2] turned out to be 109%; in assay [3] it was 104%. For the same compound, the fluorescence slope in assay [4] was -0.435 (inactive); in assay [6], 0.00527 (inactive). Moreover, the NADPH fluorescence slope in assay [5] is -3.5e-06 (inactive).
`COc1ccc(/C(O)=C2/C(=O)C(=O)N(Cc3cccnc3)C2c2ccncc2)cc1F` (centres undefined): the cell count in assay [1] was determined as 574. For the same compound, the inhibition was -7.6% (inactive) in assay [1], -3.5% (inactive) in assay [3], 8.93% (inactive) in assay [7] and 16.5% (inactive) in assay [8]. Further, the inhibition of aggregation in assay [2] is -2.8% (inactive). In addition, the nuclei count in assay [2] was 106%; in assay [3], 117%. For the same compound, the fluorescence slope is -0.574 (inactive) in assay [4] and 0.00672 (inactive) in assay [6]. In addition, in assay [5], the NADPH fluorescence slope was -8.3e-05 (inactive).
For `COc1ccc(C2C3=C(CC(C)(C)CC3=O)Oc3ncn4nc(-c5cccnc5)nc4c32)cc1` (centres undefined), the cell count in assay [1] is 474. Besides, the inhibition was 2.7% (inactive) in assay [1], -78.2% (inactive) in assay [3], -0.431% (inactive) in assay [7] and 17.2% (inactive) in assay [8]. For the same compound, the inhibition of aggregation in assay [2] is 2% (inactive). Besides, the nuclei count in assay [2] stood at 83.8%; in assay [3] it was 144%. Further, the fluorescence slope in assay [4] was -0.327 (inactive); in assay [6], 0.00713 (inactive). The NADPH fluorescence slope in assay [5] is -2.3e-05 (inactive).
